Measurements published in ChEMBL document CHEMBL3351814, “Discovery of selective hexapeptide agonists to human neuromedin U receptors types 1 and 2” (J Med Chem, 2014).
pEC50: −log10 of the molar value. The source made the active and inactive calls. The rule behind the calls is not given here. Where a SMILES comes first, the peptide text is derived from it. [ ]: non-standard residue; d: D form. The star is where a group is joined. Propanoyl(3-(3-pyridyl)) = O=C(CCc1cccnc1)*; 2Nal = N[C@@H](Cc1ccc2ccccc2c1)C(=O)O; Propanoyl(3-cHex) = O=C(CCC1CCCCC1)*; Hydrocinnamoyl = O=C(CCc1ccccc1)*; hArg = N=C(N)NCCCC[C@H](N)C(=O)O; hPhe = N[C@@H](CCc1ccccc1)C(=O)O; Phg = N[C@H](C(=O)O)c1ccccc1; Pip = O=C(O)[C@@H]1CCCCN1; Dap = NC[C@H](N)C(=O)O

Key:
[1] = molecular target: T1, Neuromedin-U receptor 1 (Homo sapiens) (UniProt Q9HB89); test: Agonist activity at human NMUR1 expressed in CHO cells assessed as concentration required to induce 50% response by calcium mobilization assay relative to NMU; type: functional, cell-based
T1 sequence (whole entry): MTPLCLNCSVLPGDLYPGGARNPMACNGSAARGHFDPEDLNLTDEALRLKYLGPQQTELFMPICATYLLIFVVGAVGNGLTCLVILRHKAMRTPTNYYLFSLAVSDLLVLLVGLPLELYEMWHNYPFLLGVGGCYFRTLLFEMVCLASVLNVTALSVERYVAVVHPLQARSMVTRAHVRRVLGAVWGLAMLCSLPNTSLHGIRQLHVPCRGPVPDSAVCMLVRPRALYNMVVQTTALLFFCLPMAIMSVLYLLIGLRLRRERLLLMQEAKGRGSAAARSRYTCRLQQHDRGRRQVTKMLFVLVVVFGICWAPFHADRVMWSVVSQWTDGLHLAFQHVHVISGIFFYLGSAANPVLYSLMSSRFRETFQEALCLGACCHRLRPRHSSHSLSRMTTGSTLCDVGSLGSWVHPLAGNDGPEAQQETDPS
Summary of the method: (§1)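 CHO cells stably expressing human NMUR1 (CHO/NMUR1-9) or NMUR2 (CHO/NMUR2-8), selected with G418, seeded 2.0 × 10^4 cells/well. Cells loaded 40 min with 4 μM Fluo-4-AM in HBSS/10 mM HEPES/2.5 mM probenecid pH 7.4. Peptides from 20 mM DMSO stocks applied at 10−12 to 10−6 M final, triplicate, FLIPR read-out. PC50 is the concentration giving 50% of the response to hNMU at 1000 nM.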

Neuromedin-U receptor 2 [2] = molecular target: T2, Neuromedin-U receptor 2 (Homo sapiens, UniProt Q9GZQ4); test: Agonist activity at human NMUR2 expressed in HEK293 cells at 1 nM by calcium mobilization assay relative to NMU; type: functional, cell-based
Summary of the method: (§2)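 HEK293 cells transiently transfected with human NMUR1 or NMUR2 plasmid (FuGENE6), reseeded 18 h post-transfection at 4.0 × 10^4 cells/well on poly-D-lysine. After 18 h, loaded 40 min with 4 μM Fluo-4-AM in HBSS/HEPES/probenecid buffer pH 7.4 with 1% FCS, then washed. Peptides in buffer with 0.05% BSA and 0.001% Triton X-100. Maximal FLIPR signal expressed as % of hNMU at 1000 nM.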

Homo sapiens [3] = organism: Homo sapiens; test: Selectivity ratio of PC50 for human NMUR1 to PC50 for human NMUR2
Summary of the method: (§3)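 Ratio of PC50 values from the CHO stable-line calcium assays. NMUR1 selectivity is PC50(NMUR2)/PC50(NMUR1); NMUR2 selectivity is PC50(NMUR1)/PC50(NMUR2).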

Neuromedin-U receptor 2 [4] = molecular target: T2, Neuromedin-U receptor 2; test: Agonist activity at human NMUR2 expressed in CHO cells assessed as concentration required to induce 50% response by calcium mobilization assay relative to NMU; type: functional, cell-based; summary of the method: as §1
Neuromedin-U receptor 2 [5] = molecular target: T2, Neuromedin-U receptor 2; test: Agonist activity at human NMUR2 expressed in CHO cells by calcium mobilization assay; type: functional, cell-based
Summary of the method: (§4)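 Calcium mobilization in CHO cells stably expressing human NMUR1 or NMUR2, Fluo-4-AM loaded, read on a fluorometric imaging plate reader. Peptides tested at 10−12 to 10−6 M final in triplicate. EC50 derived from the curves. Intrinsic activity is the maximal response as % of the endogenous agonist hNMU.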

Neuromedin-U receptor 2 [6] = molecular target: T2, Neuromedin-U receptor 2; test: Agonist activity at human NMUR2 expressed in CHO cells at 10^-12 to 10^-6 M by calcium mobilization assay relative to NMU; type: functional, cell-based; summary of the method: as §1
Homo sapiens [7] = organism: Homo sapiens; test: Selectivity ratio of PC50 for human NMUR2 to PC50 for human NMUR1; summary of the method: as §3
Neuromedin-U receptor 2 [8] = molecular target: T2, Neuromedin-U receptor 2; test: Agonist activity at human NMUR2 expressed in HEK293 cells at 10 nM by calcium mobilization assay relative to NMU; type: functional, cell-based; summary of the method: as §2
[9] = molecular target: T1, Neuromedin-U receptor 1 (Homo sapiens); test: Agonist activity at human NMUR1 expressed in HEK293 cells at 1 to 100 nM by calcium mobilization assay relative to NMU; type: functional, cell-based; summary of the method: as §2
[10] = molecular target: T1, Neuromedin-U receptor 1 (Homo sapiens); test: Agonist activity at human NMUR1 expressed in CHO cells at 10^-12 to 10^-6 M by calcium mobilization assay relative to NMU; type: functional, cell-based; summary of the method: as §1
Neuromedin-U receptor 1 [11] = molecular target: T3, Neuromedin-U receptor 1 (Homo sapiens, UniProt Q9HB89); test: Partial agonist activity at human NMUR1 expressed in CHO cells by calcium mobilization assay; type: functional, cell-based; summary of the method: as §4
T3 sequence (Q9HB89 whole entry): T1 sequence (whole entry)

[12] = molecular target: T1, Neuromedin-U receptor 1 (Homo sapiens); test: Agonist activity at human NMUR1 expressed in HEK293 cells at 10 nM by calcium mobilization assay relative to NMU; type: functional, cell-based; summary of the method: as §2
[13] = molecular target: T1, Neuromedin-U receptor 1 (Homo sapiens); test: Agonist activity at human NMUR1 expressed in HEK293 cells at 1 nM by calcium mobilization assay relative to NMU; type: functional, cell-based; summary of the method: as §2
Neuromedin-U receptor 1 [14] = molecular target: T4, Neuromedin-U receptor 1 (Mus musculus, UniProt O55040); test: Agonist activity at mouse NMUR1 expressed in HEK293 cells by calcium mobilization assay; type: functional, cell-based
T4 sequence (O55040 whole entry): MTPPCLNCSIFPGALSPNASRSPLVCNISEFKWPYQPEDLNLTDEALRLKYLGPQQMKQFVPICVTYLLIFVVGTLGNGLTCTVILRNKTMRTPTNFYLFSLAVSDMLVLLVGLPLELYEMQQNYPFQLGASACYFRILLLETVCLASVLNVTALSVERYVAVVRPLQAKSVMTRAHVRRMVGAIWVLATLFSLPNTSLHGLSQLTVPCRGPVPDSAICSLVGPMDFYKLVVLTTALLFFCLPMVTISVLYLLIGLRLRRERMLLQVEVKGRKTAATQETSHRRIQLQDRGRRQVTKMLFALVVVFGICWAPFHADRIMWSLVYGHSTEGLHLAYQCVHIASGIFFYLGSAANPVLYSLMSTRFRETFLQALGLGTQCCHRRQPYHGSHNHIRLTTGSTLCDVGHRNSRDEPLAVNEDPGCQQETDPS

Neuromedin-U receptor 2 [15] = molecular target: Neuromedin-U receptor 2 (Mus musculus, UniProt Q8BZ39); test: Agonist activity at mouse NMUR2 expressed in HEK293 cells by calcium mobilization assay; type: functional, cell-based
Neuromedin-U receptor 2 [16] = molecular target: T2, Neuromedin-U receptor 2; test: Agonist activity at human NMUR2 expressed in HEK293 cells at 1 to 100 nM by calcium mobilization assay relative to NMU; type: functional, cell-based; summary of the method: as §2
Neuromedin-U receptor 2 [17] = molecular target: T2, Neuromedin-U receptor 2; test: Partial agonist activity at human NMUR2 expressed in CHO cells by calcium mobilization assay; type: functional, cell-based; summary of the method: as §4
Neuromedin-U receptor 1 [18] = molecular target: T3, Neuromedin-U receptor 1; test: Agonist activity at human NMUR1 expressed in CHO cells by calcium mobilization assay; type: functional, cell-based

T2 sequence (Q9GZQ4 whole entry): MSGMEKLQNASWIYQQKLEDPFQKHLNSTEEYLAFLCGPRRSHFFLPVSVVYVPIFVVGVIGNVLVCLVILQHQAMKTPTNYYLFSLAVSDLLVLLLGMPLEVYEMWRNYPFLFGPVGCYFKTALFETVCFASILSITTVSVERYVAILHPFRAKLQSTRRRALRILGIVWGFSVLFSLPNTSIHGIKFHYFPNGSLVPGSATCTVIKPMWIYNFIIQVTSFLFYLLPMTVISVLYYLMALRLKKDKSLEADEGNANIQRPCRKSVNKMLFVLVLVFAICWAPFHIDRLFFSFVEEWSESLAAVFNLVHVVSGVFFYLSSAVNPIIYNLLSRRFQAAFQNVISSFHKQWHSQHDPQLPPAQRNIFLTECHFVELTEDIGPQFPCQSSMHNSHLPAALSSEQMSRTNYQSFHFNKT
Chain of Neuromedin-U receptor 2 (Mus musculus, UniProt Q8BZ39) (Q8BZ39 whole entry): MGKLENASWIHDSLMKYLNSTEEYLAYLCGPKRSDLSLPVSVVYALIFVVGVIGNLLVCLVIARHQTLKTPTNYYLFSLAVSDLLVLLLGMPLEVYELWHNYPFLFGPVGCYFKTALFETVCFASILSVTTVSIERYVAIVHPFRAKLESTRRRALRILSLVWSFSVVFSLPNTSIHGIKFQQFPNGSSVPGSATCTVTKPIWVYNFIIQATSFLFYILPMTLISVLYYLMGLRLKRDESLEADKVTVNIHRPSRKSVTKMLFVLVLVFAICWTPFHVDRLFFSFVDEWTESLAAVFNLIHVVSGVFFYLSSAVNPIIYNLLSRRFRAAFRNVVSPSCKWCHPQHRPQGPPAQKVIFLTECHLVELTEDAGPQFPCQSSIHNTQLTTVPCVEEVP

CC(C)C[C@H](NC(=O)CCC1CCCCC1)C(=O)N[C@@H](CC(C)C)C(=O)N[C@@H](CN)C(=O)N1CCC[C@H]1C(=O)N[C@@H](CCCNC(=N)N)C(=O)N[C@@H](CC(N)=O)C(N)=O ({Propanoyl(3-cHex)}-LL[Dap]PRN-NH2)
Activity [1]: > 1000 nM | Activity (Neuromedin-U receptor 2 [2]): 70% | Selectivity ratio (Homo sapiens [3]): > 152 | Activity (Neuromedin-U receptor 2 [4]): 6.6 nM | pEC50 (Neuromedin-U receptor 2 [5]): 8.19 | Intrinsic activity (Neuromedin-U receptor 2 [6]): 98% | Selectivity ratio (Homo sapiens [7]): < 0.0066 | Activity (Neuromedin-U receptor 2 [8]): 88%

N=C(N)NCCC[C@H](NC(=O)[C@@H]1CCCN1C(=O)[C@H](CCCNC(=N)N)NC(=O)[C@H](Cc1ccccc1)NC(=O)[C@H](Cc1ccc2ccccc2c1)NC(=O)CCc1cccnc1)C(=O)N[C@@H](CC(N)=O)C(N)=O ({Propanoyl(3-(3-pyridyl))}-[2Nal]FRPRN-NH2)
Activity [9]: Active | Activity [1]: 5.1 nM | Intrinsic activity [10]: 79% | Selectivity ratio (Homo sapiens [3]): 0.02 | Activity (Neuromedin-U receptor 2 [4]): 249 nM | pEC50 (Neuromedin-U receptor 1 [11]): 8.66 | Activity [12]: 84% | Selectivity ratio (Homo sapiens [7]): 49 | Activity [13]: 63%

CC(C)C[C@H](NC(=O)[C@H](Cc1ccccc1)NC(=O)[C@@H](N)Cc1ccc(O)cc1)C(=O)N[C@@H](Cc1ccccc1)C(=O)N[C@@H](CCCNC(=N)N)C(=O)N1CCC[C@H]1C(=O)N[C@@H](CCCNC(=N)N)C(=O)N[C@@H](CC(N)=O)C(N)=O
pEC50 (Neuromedin-U receptor 1 [14]): 8.02 | pEC50 (Neuromedin-U receptor 2 [15]): 8.52

H-YFLFAPRN-NH2
pEC50 (Neuromedin-U receptor 1 [14]): 5.62 | pEC50 (Neuromedin-U receptor 2 [15]): 6.81

CC(C)C[C@H](NC(=O)CCc1ccccc1)C(=O)N[C@@H](Cc1ccccc1)C(=O)N[C@@H](CCCNC(=N)N)C(=O)N1CCCC[C@H]1C(=O)N[C@@H](CCCNC(=N)N)C(=O)N[C@@H](CC(N)=O)C(N)=O (Hydrocinnamoyl-LFR[Pip]RN-NH2)
Activity [9]: Active | Activity (Neuromedin-U receptor 2 [16]): Active

CC(C)C[C@H](NC(=O)CCc1ccccc1)C(=O)N[C@@H](Cc1ccc(O)cc1)C(=O)N[C@@H](CCCNC(=N)N)C(=O)N1CCC[C@H]1C(=O)N[C@@H](CCCNC(=N)N)C(=O)N[C@@H](CC(N)=O)C(N)=O (Hydrocinnamoyl-LYRPRN-NH2)
Activity [9]: inactive | Activity (Neuromedin-U receptor 2 [16]): inactive

CC(C)C[C@H](NC(=O)CCc1ccccc1)C(=O)N[C@@H](Cc1ccccc1)C(=O)N[C@@H](CCCNC(=N)N)C(=O)N1CCC[C@H]1C(=O)N[C@@H](CCCNC(=N)N)C(=O)N[C@@H](CC(N)=O)C(N)=O (Hydrocinnamoyl-LFRPRN-NH2)
Activity [9]: Active | Activity [1]: 20 nM | pEC50 (Neuromedin-U receptor 2 [17]): 8.08 | Intrinsic activity [10]: 71% | Selectivity ratio (Homo sapiens [3]): 1.1 | Activity (Neuromedin-U receptor 2 [4]): 18 nM | Intrinsic activity (Neuromedin-U receptor 2 [6]): 82% | Activity (Neuromedin-U receptor 2 [16]): Active | pEC50 (Neuromedin-U receptor 1 [11]): 8.05 | Selectivity ratio (Homo sapiens [7]): 0.9

CC(C)C[C@H](NC(=O)CCc1ccccc1)C(=O)N[C@@H](Cc1ccccc1)C(=O)N[C@@H](CCCNC(=N)N)C(=O)N1CCC[C@H]1C(=O)N[C@@H](CCCNC(=N)N)C(=O)N[C@@H](CC(=O)O)C(N)=O (Hydrocinnamoyl-LFRPRD-NH2)
Activity [9]: inactive | Activity (Neuromedin-U receptor 2 [16]): inactive

CC(C)C[C@H](NC(=O)CCc1ccccc1)C(=O)N[C@H](C(=O)N[C@@H](CCCNC(=N)N)C(=O)N1CCC[C@H]1C(=O)N[C@@H](CCCNC(=N)N)C(=O)N[C@@H](CC(N)=O)C(N)=O)c1ccccc1 (Hydrocinnamoyl-L[Phg]RPRN-NH2)
Activity [9]: inactive | Activity (Neuromedin-U receptor 2 [16]): inactive

CC(C)C[C@H](NC(=O)[C@H](CCCNC(=N)N)NC(=O)[C@@H]1CCCN1C(=O)[C@H](CCCNC(=N)N)NC(=O)[C@H](Cc1ccccc1)NC(=O)[C@H](CC(C)C)NC(=O)CCc1ccccc1)C(N)=O (Hydrocinnamoyl-LFRPRL-NH2)
Activity [9]: inactive | Activity (Neuromedin-U receptor 2 [16]): inactive

CC(C)C[C@H](NC(=O)CCc1ccccc1)C(=O)N[C@@H](CCc1ccccc1)C(=O)N[C@@H](CCCNC(=N)N)C(=O)N1CCC[C@H]1C(=O)N[C@@H](CCCNC(=N)N)C(=O)N[C@@H](CC(N)=O)C(N)=O (Hydrocinnamoyl-L[hPhe]RPRN-NH2)
Activity [9]: inactive | Activity (Neuromedin-U receptor 2 [16]): inactive

H-FRVDEEFQSPFASQSRGYFLFRPRN-NH2
Activity [1]: 0.43 nM | Selectivity ratio (Homo sapiens [3]): 0.17 | Activity (Neuromedin-U receptor 2 [4]): 2.5 nM | pEC50 (Neuromedin-U receptor 2 [5]): 8.60 | pEC50 (Neuromedin-U receptor 1 [18]): 9.37 | Selectivity ratio (Homo sapiens [7]): 5.8

CC(C)C[C@H](NC(=O)CCc1ccccc1)C(=O)N[C@@H](Cc1ccccc1)C(=O)N[C@@H](CCCCNC(=N)N)C(=O)N1CCC[C@H]1C(=O)N[C@@H](CCCNC(=N)N)C(=O)N[C@@H](CC(N)=O)C(N)=O (Hydrocinnamoyl-LF[hArg]PRN-NH2)
Activity [9]: Active | Activity (Neuromedin-U receptor 2 [16]): Active

CC(C)C[C@H](NC(=O)CCc1ccccc1)C(=O)N[C@@H](Cc1ccccc1)C(=O)N[C@@H](CCCNC(=N)N)C(=O)N1CCC[C@H]1C(=O)N[C@@H](CCCNC(=N)N)C(=O)N[C@@H](C)C(N)=O (Hydrocinnamoyl-LFRPRA-NH2)
Activity [9]: inactive | Activity (Neuromedin-U receptor 2 [16]): inactive
